# Published values gathered from unrelated publications.
# Lines come from different studies, so protocols differ. pEC50, pIC50: −log10 of the molar value.
# Organism: Plasmodium falciparum
# Observed: parasite growth
# Notes: blood stage
SMILES,technique,strain,time,endpoint,result
COc1cc(/C=C/C(=O)C(=Cc2ccc(O)cc2)C(=O)/C=C/c2ccc(O)c(OC)c2)ccc1O,,3D7,,pEC50,5.36
Cc1ccc(N(C)c2ccc(NC(=O)CN(C)c3ccccc3N3CCCC3=O)cc2)nc1,,3D7,72 h,pEC50,5.40
Cc1ccc(N(CC2=NCCN2)c2cccc(O)c2)cc1,SYBR Green,3D7,,pIC50,5.75
COC1=CC(c2ccc[nH]2)=N/C1=C\c1cc(Cc2ccc(OC(F)(F)F)cc2)c(C)[nH]1,SYBR Green,D6,72 h,pIC50,8.50
Cc1cc2ccc(-c3cnn(C)c3)cc2n1CC(=O)Nc1ccccc1Cl,,3D7,72 h,pEC50,6.22
CCN(c1ccc(C)cc1)c1ccc(NC(=O)CN(C)c2ccccc2N2CCCC2=O)cn1,,3D7,72 h,pEC50,8.40
Cc1nnc(-c2ccc3ccn(CC(=O)Nc4cccnc4)c3c2)o1,,3D7,72 h,pEC50,5.32 to 5.37
COc1cc(/C=C/C(=O)C(=Cc2cccc(O)c2)C(=O)/C=C/c2ccc(O)c(OC)c2)ccc1O,,3D7,,pEC50,5.94
CCN(CC)CCOc1ccc2c(c1)C(=O)c1cc(OCCN(CC)CC)ccc1-2,SYBR Green,3D7,,pIC50,5.81
COC1=C(OC)/C(=C/c2cc(-c3ccc(OC(F)(F)F)cc3)c(C)[nH]2)N=C1c1ccc[nH]1,SYBR Green,D6,72 h,pIC50,6.28
COc1cc(/C=C/c2cc(/C=C/c3ccc(O)c(OC)c3)n(-c3cccc([N+](=O)[O-])c3)n2)ccc1O,,3D7,,pEC50,6.09
COC1=CC(c2ccc[nH]2)=N/C1=C\c1[nH]c(-c2ccccc2)cc1-c1ccccc1,SYBR Green,D6,72 h,pIC50,7.78
N#Cc1ccc(Oc2ccc(NC(=O)CNc3ccccc3N3CCCC3=O)cc2)cc1,,3D7,72 h,pEC50,5.85
CNCC[C@H](Oc1cccc2ccccc12)c1cccs1,,NF54,,pIC50,6.15
CC(C)N(c1ccc(C#N)cc1)c1ccc(NC(=O)CN(C)c2ccccc2N2CCCC2=O)c(F)c1,,3D7,72 h,pEC50,7.36
Cn1cc(-c2ccc3ccn(CC(=O)Nc4ccccc4Cl)c3c2)c(C(F)(F)F)n1,,3D7,72 h,pEC50,7.34
COc1cc(C=C(C(=O)/C=C/c2ccc(O)c(OC)c2)C(=O)/C=C/c2ccc(O)c(OC)c2)ccc1O,,3D7,,pEC50,5.75
CCC1=C(CC)/C(=C/c2cc(-c3ccc(OC(F)(F)F)cc3)c(C)[nH]2)N=C1c1ccc[nH]1,SYBR Green,D6,72 h,pIC50,< 5.60
Cc1ccc(N(C)c2ccc(NC(=O)CN(C)c3cc(F)ccc3N3CCCC3=O)cc2)cc1,,3D7,72 h,pEC50,7.47
N=C(N)N/N=C/c1c(Cl)cccc1Cl,SYBR Green,3D7,,pIC50,7.40
Cc1[nH]c(/C=C2\N=C(c3ccc[nH]3)C=C2OC(C)C)cc1Cc1ccc(Cl)cc1,SYBR Green,D6,72 h,pIC50,8.43
O=C(CNc1ccccc1N1CCCC1=O)Nc1ccc(Oc2ccccc2)cc1,,3D7,72 h,pEC50,< 5.00
CCC1=C(CC)/C(=C/c2cc(Cc3ccc(Cl)cc3)c(C)[nH]2)N=C1c1ccc[nH]1,SYBR Green,D6,72 h,pIC50,6.46
Cc1ccc(Oc2ccc(NC(=O)CNc3ccccc3N3CCCCC3=O)cc2)cc1,,3D7,72 h,pEC50,5.60
Cc1[nH]c(/C=C2\N=C(c3ccc[nH]3)C=C2OCc2ccccc2)cc1Cc1ccc(Cl)cc1,SYBR Green,D6,72 h,pIC50,8.00
COc1cc(/C=C2\CCC/C(=C\c3ccc(O)c(OC)c3)C2=O)ccc1O,,3D7,,pEC50,6.70
C[C@H]1Cc2c([nH]c3cc(Cl)c(F)cc23)[C@@]2(N1)C(=O)Nc1ccc(Cl)cc12,,DD2,72 h,pEC50,9.15
Cc1ccc(N(C)c2ccc(NC(=O)CN(C)c3ccccc3N3CCCC3=O)c(F)c2)cc1,,3D7,72 h,pEC50,8.52
CCOC1=CC(c2ccc[nH]2)=N/C1=C\c1cc(Cc2ccc(OC(F)(F)F)cc2)c(C)[nH]1,SYBR Green,D6,72 h,pIC50,8.16
COc1cc(/C=C/C(=O)/C=C/c2ccc(O)c(OC)c2)ccc1O,,3D7,,pEC50,6.82
